Records with an inconclusive call do not appear. Activity calls are given as the source filed them.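 The calls were made as follows: active = eight-GTPase mean potency score over 50, needing half-effect dose up to 10 µM and response span 30% or more; inconclusive = no clear call, values can overlap the other calls; inactive = the rest.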
Tests used:
Test in all cases: inhibitors of GTP binding to eight small GTPases, SAR follow-up, biochemical, round 1 SAR, Mg buffer, multiplex flow cytometry (AID 588479)
Cdc42ACT = details: multiplex GST-GTPase beads, Bodipy-GTP binding, constitutively active; for response, lower = inhibition: at 100 µM (top of the series)
In short: (§1)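 System: GST-GTPase bead multiplex, wild-type and constitutively active forms / Medium: mg buffer, pH 7.5, with 1 mM MgCl2 / Schedule: beads, compound and labeled GTP incubated 40–45 min at 4 °C / Measured by: flow cytometry, green median fluorescence per bead / Evaluation: normalized response, EC50 by four-parameter fit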

RacWT = details: multiplex GST-GTPase beads, Bodipy-GTP binding, wild type; for response, lower = inhibition: at 100 µM (top of the series)
In short: as §1

RacACT = details: multiplex GST-GTPase beads, Bodipy-GTP binding, constitutively active; for response, lower = inhibition: at 100 µM (top of the series)
In short: as §1

Cdc42WT = details: multiplex GST-GTPase beads, Bodipy-GTP binding, wild type; for response, lower = inhibition: at 100 µM (top of the series)
In short: as §1

RhoWT = details: multiplex GST-GTPase beads, Bodipy-GTP binding, wild type; for response, lower = inhibition: at 100 µM (top of the series)
In short: as §1

RasACT = details: multiplex GST-GTPase beads, Bodipy-GTP binding, constitutively active
In short: as §1

EC50 (Cdc42ACT) [nM] | EC50 (RacWT) [nM] | EC50 (RacACT) [nM] | EC50 (Cdc42WT) [nM] | EC50 (RhoWT) [nM] | response, lower = inhibition (Cdc42ACT) | response, lower = inhibition (RacWT) | response, lower = inhibition (RacACT) | EC50 (RasACT) [nM] | response, lower = inhibition (Cdc42WT) | response, lower = inhibition (RhoWT) | SMILES
170 | 214 | 204 | 154 | 280 |  |  |  |  |  |  | CC1(C)Cc2c(sc(NC(=S)NC(=O)c3ccc(Br)cc3)c2C(=O)O)CO1
 |  |  |  |  | inactive | inactive | inactive | 1780 | inactive | inactive | CC1(C)Cc2c(sc(NC(=S)Nc3ccccc3)c2C(=O)O)CO1
 |  |  |  |  | inactive | inactive | inactive |  | inactive | inactive | CC1(C)Cc2c(sc(NC(=O)Cc3ccccc3)c2C(=O)O)CO1
60 | 58 | 59 | 64 | 65 |  |  |  |  |  |  | CC1(C)Cc2c(sc(NC(=S)NC(=O)c3ccccc3F)c2C(=O)O)CO1
 |  |  |  |  | inactive | inactive | inactive |  | inactive | inactive | CC1(C)Cc2c(sc(NC(=S)NC(=O)c3cccc(Br)c3)c2C(=O)O)CO1
 |  | 71 | 69 | 70 | inactive | inactive |  |  |  |  | CC1(C)Cc2c(sc(NC(=S)NC(=O)c3ccccc3Br)c2C(=O)O)CO1
122 | 141 | 122 | 118 | 111 |  |  |  |  |  |  | COc1cccc(C(=O)NC(=S)Nc2sc3c(c2C(=O)O)CC(C)(C)OC3)c1
465 | 471 | 466 | 493 | 499 |  |  |  |  |  |  | CC1(C)Cc2c(sc(NC(=S)NC(=O)c3cccc(F)c3)c2C(=O)O)CO1

More lines, now with the values behind:

SMILES | EC50 (Cdc42ACT) [nM] | EC50 (RacWT) [nM] | EC50 (RacACT) [nM] | EC50 (Cdc42WT) [nM] | EC50 (RhoWT) [nM] | response, lower = inhibition (Cdc42ACT) | response, lower = inhibition (RacWT) | response, lower = inhibition (RacACT) | EC50 (RasACT) [nM] | response, lower = inhibition (Cdc42WT) | response, lower = inhibition (RhoWT)
Cc1ccc(NC(=O)Nc2sc3c(c2C(=O)O)CCN(C)C3)cc1 |  |  |  |  |  | inactive | inactive | inactive |  | inactive | inactive
CCOC(=O)c1c(N)sc2ccccc12 |  |  |  |  |  | inactive | inactive | inactive |  | inactive | inactive
COC(=O)c1c(N)sc2c1CC(C)(C)OC2 |  |  |  |  |  | inactive |  |  |  |  | 
COc1ccc(C(=O)NC(=S)Nc2sc3c(c2C(=O)O)CC(C)(C)OC3)cc1 | 143 | 133 | 142 | 127 | 139 |  |  |  |  |  | 
CCOC(=O)c1c(NC(=O)Nc2ccc(C)cc2)sc2c1CCN(C)C2 |  |  |  |  |  | inactive |  |  |  |  | 
CCOC(=O)c1c(NC(=O)Nc2ccc(F)cc2)sc2c1CCN(C)C2 |  |  |  |  |  | inactive |  |  |  |  | 
CC1(C)CCc2sc(NC(=S)NC(=O)c3ccccc3)c(C(=O)O)c2C1 | 106 | 89 | 109 | 99 | 81 |  |  |  |  |  | 

From PubChem BioAssay AID588479 (NMMLSC, 2011)
